# NPY Y1 blocker: NPY-Y1 receptor antagonists, primary screen, cell-based. Neuropeptide Y receptor type 1 (Homo sapiens), P25929. HEK293-CNG Y1 cells, membrane potential fluorescence; NPY at EC95, then isoproterenol. inhibition, % at 3.6 µM. actives 1% (n = 200,000). AID 1040, 2008;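 active = inhibition above the campaign mean inhibition of all tested compounds plus 3 SD, cut at about 20% in these data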;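 also: 0% = DMSO wells given NPY plus isoproterenol and 100% = isoproterenol alone without NPY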
# Target sequence (P25929 whole entry, looked up): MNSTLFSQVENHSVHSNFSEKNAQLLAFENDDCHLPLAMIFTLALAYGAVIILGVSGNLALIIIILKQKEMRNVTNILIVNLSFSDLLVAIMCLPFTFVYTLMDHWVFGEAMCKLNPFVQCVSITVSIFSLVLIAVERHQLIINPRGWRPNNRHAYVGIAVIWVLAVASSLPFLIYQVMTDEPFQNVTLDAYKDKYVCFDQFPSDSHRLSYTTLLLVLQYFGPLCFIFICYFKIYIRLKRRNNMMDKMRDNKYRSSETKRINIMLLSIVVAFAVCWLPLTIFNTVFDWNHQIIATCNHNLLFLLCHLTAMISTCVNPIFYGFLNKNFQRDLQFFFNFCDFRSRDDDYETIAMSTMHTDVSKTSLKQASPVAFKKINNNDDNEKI
#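 material = HEK293 cells with Y1 receptor plus CNG channel | also added = NPY 25 nM then isoproterenol 1 µM plus Ro 20-1724 25 µM | schedule = dye 3 h, compound 60 min room temperature, stimulation 45 min | measured by = membrane potential fluorescence | benchmarks = high control isoproterenol alone, low control NPY with isoproterenol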
# NPY2 pot ag: NPY-Y2 potentiators or agonists, primary screen, cell-based | Neuropeptide Y receptor type 2 (Homo sapiens), P49146 | cells expressing NPY-Y2, potentiator/agonist read-out | AID 1359, 2008 | actives 0.45% (n = 220,000) | activation, % at 3.6 µM; in the data active = activation above about 27%;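 also: cells stimulated with NPY near EC25 plus isoproterenol at EC100; 0% = vehicle plus submaximal agonist and 100% = vehicle plus saturating agonist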
# NPY Y2 blocker: NPY-Y2 receptor antagonists, primary screen, cell-based. Neuropeptide Y receptor type 2 (Homo sapiens), P49146. NPY-Y2 expressing cells, antagonist mode. inhibition, % at 2.7 µM. actives 0.99% (n = 140,000);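 also: 0% = vehicle with agonist challenge and 100% = reference antagonist with challenge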
# Insulin prom up: insulin promoter activators in MIN6 cells, imaging, high-content screening, mouse beta cells; AID 1625, 2009; z-score at 5 µM; MIN6 insulin promoter-GFP reporter; stronger effect = higher value; actives 0.3% (n = 190,000);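 active = z-score above 3 at 5 µM with at least 500 cells counted in the well; inconclusive = wells under 500 cells, flagged as cytotoxic or low count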
# Insulin prom inh: inhibitors of insulin promoter-driven GFP, primary screen, imaging, TRM-6 cells, eGFP reporter, cell count; actives 0.9% (n = 130,000); AID 1273, 2008; inhibition, % at 2 µM; reporter expression induced with tamoxifen;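 active = inhibition above the mean plus 3 SD, with well images judged a real hit on visual review, cut at about 60% in these data, passing the limit was not always enough; inconclusive = inhibition over the cutoff but images rejected on review; inactive = inhibition not above the cutoff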
# NPY1 pot ag: NPY-Y1 receptor potentiators or agonists, primary screen, cell-based | actives 0.37% (n = 220,000) | AID 1304, 2008 | NPY-Y1 expressing cells, potentiator/agonist activation | activation, % at 3.6 µM; in the data active = activation above about 33%, passing the limit was not always enough;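 also: cells stimulated with NPY at EC10 then isoproterenol at EC100; 0% = low agonist plus stimulus and 100% = saturating agonist plus stimulus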
# NPY-Y1 ant conf: NPY-Y1 receptor antagonists, retest of hits, confirmation, HEK293-CNG cells, membrane potential fluorescence, triplicate | shares compounds with NPY Y1 blocker | cAMP; NPY challenge against isoproterenol-raised cAMP | inhibition, % at 3.6 µM | actives 21% (n = 1,200) | AID 1254, 2008; in the data active = inhibition above about 20%;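 also: 0% = vehicle with agonist plus stimulus and 100% = stimulus alone without agonist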
# NPY-Y2 antag ct: NPY-Y2 receptor antagonists, selectivity check, confirmation, counter-screen for NPY-Y1 antagonist project, HEK293-CNG cells, membrane potential fluorescence, triplicate | shares compounds with NPY Y1 blocker | actives 28% (n = 1,200) | inhibition, % at 3.6 µM | antagonism; cells given NPY, then isoproterenol;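 also: 0% = DMSO with agonist challenge and 100% = reference antagonist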
# Numbers without * were called inactive; i = inactive; u = inconclusive; x = no result given. Sampled rows, rich in hits. Any-hit rate of the full collection: about 2.5%. Rule as the data show it, unless noted: active = inhibition above about 17%; inactive = the rest.
SMILES,NPY Y1 blocker,NPY2 pot ag,NPY Y2 blocker,Insulin prom up,Insulin prom inh,NPY1 pot ag,NPY-Y1 ant conf,NPY-Y2 antag ct
CC(C)(C)NC(=O)c1oc2ccccc2c1COc1ccccc1,28.0*,-7.2,13.3,-0.09,-53.3,-46.9,26.4*,13.6
CCCCC(CCC(=O)Nc1ccccc1C(=O)OCC)C(=O)O (configuration not stated),23.1*,-64.0,11.5,0.18,-28.6,-15.9,11.4,12.7
O=C(c1cc(-c2cccs2)on1)N1CCN(c2ccccc2)CC1,25.4*,-22.1,13.1,-0.01,x,-31.6,7.7,9.5
COc1ccc(OC)c(NS(=O)(=O)c2ccc(N3CCCC3=O)cc2)c1,44.1*,1.2,8.1,-1.57,x,-5.3,-2.7,14.8
CC(C)(C)n1nnnc1C(c1ccc(C(F)(F)F)cc1)N(Cc1ccccc1)Cc1ccco1 (configuration not stated),46.6*,-5.0,7.1,-0.8,8.6,-3.6,28.9*,11.2
N#CC(C#N)C(c1ccsc1)c1c(-c2ccccc2)[nH][nH]c1=O (configuration not stated),23.9*,8.2,10.4,-0.2,31.6,-17.4,34.3*,34.0*
COc1ccccc1-n1cnc2cc(NCc3cccs3)ccc21,21.3*,-5.0,10.1,-1.38,-257.1,0.9,9.3,20.2*
CCn1cc(C2C(C(=O)Nc3cc(C)ccn3)=C(C)NC3=C2C(=O)CC(C)(C)C3)c(C)n1 (configuration not stated),-2.5,15.7,-0.4,-0.41,x,17.9,x,x
O=C(O)c1cc2c(ccc3ccccc32)o1,32.3*,-20.8,14.2,0.88,x,-29.6,12.9,15.2
O=C(NC1CCCCC1)C(c1cccs1)N(Cc1cccs1)C(=O)c1ccco1 (configuration not stated),46.6*,-20.5,10.8,0.51,x,-24.5,13.6,10.7
CCC(Oc1ccc2ccccc2c1)C(=O)O (configuration not stated),21.4*,-30.7,12.0,0.74,20.0,-0.7,6.7,7.0
CNC(=O)COC(=O)c1c2c(nc3ccccc13)CCC2,x,-0.9,x,-0.12,x,10.8,x,x
COc1ccc(C(=O)NCC(=O)OCC(=O)N2CCCc3ccccc32)cc1,8.4,2.3,0.8,0.69,x,10.9,x,x
COc1ccc(CCN2C(=O)C(O)=C(C(=O)c3ccco3)C2c2cccs2)cc1OC (configuration not stated),22.6*,-16.5,5.5,x,9.1,-26.8,7.3,6.7
O=C(NC1CC1)C1=C[C@@H](c2ccc3c(c2)OCO3)C[C@@H](OCCCCO)O1,x,x,x,-0.37,x,x,x,x
Cc1ccc(C(=O)CSc2nnc(COc3cccc(C)c3)o2)cc1,20.9*,-24.2,12.6,0.78,-18.8,-42.8,10.2,10.2
COc1cccc(Cn2c(-c3nonc3N)nc3ccccc32)c1,26.3*,-16.4,12.3,0.15,-76.3,-42.6,10.7,14.2
N#Cc1ccc(CSc2nnc(-c3ccccc3)n2Cc2ccco2)cc1,32.8*,-17.0,15.7,0.11,-38.2,6.8,4.9,4.2
COc1ccc(/C(C)=N/NC(=O)c2sccc2-n2cccc2)cc1,12.9,-13.1,x,0.64,x,-15.9,x,x
O=C(COC(=O)C1CC2C=CC1C2)Nc1cccc(S(=O)(=O)N2CCOCC2)c1 (configuration not stated),x,-21.8,x,1.9,x,14.5,x,x
COc1cc(CC(=O)Nc2ccc(S(=O)(=O)N(C)C)cc2)cc(OC)c1OC,4.2,-13.0,-0.7,-0.69,x,6.4,x,x
Cc1[nH][nH]c(=O)c1C(c1ccccc1[N+](=O)[O-])C(C#N)C#N (configuration not stated),4.0,11.7,x,-0.1,x,0.3,x,x
Cc1ccc(Cn2ccc(=O)c(Cc3c(Cl)cccc3Cl)c2C)cc1,8.6,1.9,11.2,0.59,-12.9,3.0,x,x
COc1cc(Cn2c(-c3nonc3N)nc3ccccc32)ccc1C,29.8*,-34.9,14.3,-0.99,-284.0,-59.8,15.0,24.4*
O=C(c1cc(COc2ccc(F)cc2Cl)on1)N1CCc2ccccc2C1,30.8*,-8.5,x,-0.44,x,-38.9,13.2,13.4
SMILES,NPY Y1 blocker,NPY2 pot ag,NPY Y2 blocker,Insulin prom up,Insulin prom inh,NPY1 pot ag,NPY-Y1 ant conf,NPY-Y2 antag ct
O=C(NC1(N2CCOCC2)CC1)c1ccc(Cl)cc1,x,-18.0,x,0.65,x,5.6,x,x
O/N=C/c1ccnc(SCc2ccc(Cl)cc2)n1,x,-9.6,x,0.27,x,17.3,x,x
O=C(c1ccc(Br)o1)N(Cc1ccccc1)Cc1ccccc1,20.1*,-15.9,14.4,0.12,31.8,-14.0,7.3,4.8
CCN(Cc1ccccc1)C(c1ccc(C)cc1)c1nnnn1C(C)(C)CC (configuration not stated),18.8,-27.0,12.3,-2.39,-14.6,-27.6,x,x
Cc1ccc(-c2csc(Nc3ccc(C(=O)O)cc3)[n+]2Cc2ccccc2)cc1,-4.4,12.0,x,-0.44,-54.3,8.1,x,x
O=c1[nH]nc(CNc2ccc(Cl)cc2Cl)c2ccccc12,24.5*,-13.2,x,-0.12,x,-35.4,16.4,25.4*
Fc1ccc(-c2nn3c(C4COc5ccccc5O4)nnc3s2)cc1 (configuration not stated),21.0*,-10.6,3.9,0.04,-6.5,-58.1,11.1,11.1
COc1ccccc1N(C)S(=O)(=O)c1ccc(Cl)c(C(=O)OCc2c(C)noc2C)c1,5.7,-4.9,x,-0.86,-65.0,4.0,x,x
c1ccc(CN(Cc2ccco2)C(c2ccncc2)c2nnnn2C2CCCC2)cc1 (configuration not stated),26.2*,-5.0,6.2,0.27,x,0.4,11.8,5.3
O=C(NCc1ccco1)C(c1ccccc1)N(C(=O)Cc1cccs1)c1ccccc1F (configuration not stated),22.2*,-0.7,12.7,-0.87,-62.9,7.4,2.1,3.5
Cn1c(=N)n(CC(O)c2ccco2)c2ccccc21 (configuration not stated),7.5,-25.8,4.2,1.09,-18.2,0.2,x,x
CCN(CC)c1ccc(NC(=O)COC(=O)c2cccs2)cc1,20.7*,0.4,4.9,0.05,x,3.4,-0.8,1.6
CC(=O)N(CCC(Cc1ccccc1)c1ccc2c(c1)OCO2)Cc1ccccc1F (configuration not stated),20.9*,-5.2,16.6,-1.77,29.0,-16.4,18.1,11.2
CC(=C\C(=O)O)/C(=C/c1ccc(C)o1)C(=O)O,3.6,7.3,2.1,0.01,14.3,-7.9,x,x
OC(COc1ccc(CNCCc2ccc(C(F)(F)F)cc2)cc1)CN1CCCCC1 (configuration not stated),24.8*,-17.2,x,x,x,-16.5,16.4,18.0*
CC(C)CC(c1nnnn1C1CCCC1)N1CCN(c2ccccc2F)CC1 (configuration not stated),27.1*,-2.1,14.1,0.9,8.3,-9.7,24.4*,11.8

# High-throughput results: PubChem BioAssay, several laboratories
